Experimental data from ChEMBL document CHEMBL3259728, “Design, synthesis and biological evaluation of some novel substituted quinazolines as antitumor agents” (2014).

Experiments:
Type in all cases: functional
KM12 = assay: Growth inhibition of human KM12 cells assessed as cell growth at 10^-8 M after 48 hrs by SRB assay; conditions: KM12, 48 h, read-out: Activity
786-0 [1] = assay: Growth inhibition of human 786-0 cells assessed as cell growth at 10^-8 M after 48 hrs by SRB assay; conditions: 786-0, 48 h, read-out: Activity
How it was run: (§1)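 Five-dose NCI panel protocol. Each dose (10^-4 to 10^-8 M, 10-fold steps) was given as 48 h continuous exposure, and protein was measured by SRB staining. Percentage growth at each level is [(Ti−Tz)/(C−Tz)]×100, where Tz is time-zero absorbance and C is untreated control.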

786-0 [2] = assay: Growth inhibition of human 786-0 cells assessed as cell growth at 10^-4 M after 48 hrs by SRB assay; conditions: 786-0, 48 h, read-out: Activity; how it was run: as §1
HCT-116 = assay: Cytotoxicity against human HCT116 cells after 48 hrs by SRB assay; conditions: HCT-116, 48 h
How it was run: (§2)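 NCI 60-cell-line panel of human tumour lines from nine cancer types. Continuous 48 h exposure at five 10-fold dilutions from 10^-4 to 10^-8 M, with 5-FU as positive control. SRB protein stain read spectrophotometrically at time zero, untreated control and each concentration. GI50, TGI and LC50 were derived from the [(Ti−Tz)/(C−Tz)]×100 growth relations, and out-of-range values are given as > or < the tested limits.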

COLO 205 = assay: Growth inhibition of human COLO205 cells assessed as cell growth at 10^-4 M after 48 hrs by SRB assay; conditions: COLO 205, 48 h, read-out: Activity; how it was run: as §1
MDA-MB-231 = assay: Growth inhibition of human MDA-MB-231 cells assessed as cell growth at 10^-6 M after 48 hrs by SRB assay; conditions: MDA-MB-231, 48 h, read-out: Activity
IGROV-1 = assay: Growth inhibition of human IGROV1 cells assessed as cell growth at 10^-8 M after 48 hrs by SRB assay; conditions: IGROV-1, 48 h, read-out: Activity
HT-29 = assay: Growth inhibition of human HT-29 cells assessed as cell growth at 10^-6 M after 48 hrs by SRB assay; conditions: HT-29, 48 h, read-out: Activity
Malme-3M [3] = assay: Growth inhibition of human MALME-3M cells assessed as cell growth at 10^-7 M after 48 hrs by SRB assay; conditions: read-out: Activity
[4] = Growth inhibition of human OVCAR5 cells assessed as cell growth at 10^-4 M after 48 hrs by SRB assay; conditions: OVCAR-5, 48 h, read-out: Activity
SF-268 = assay: Growth inhibition of human SF268 cells assessed as cell growth at 10^-7 M after 48 hrs by SRB assay; conditions: SF-268, 48 h, read-out: Activity
DU-145 = assay: Growth inhibition of human DU145 cells assessed as cell growth at 10^-6 M after 48 hrs by SRB assay; conditions: DU-145, 48 h, read-out: Activity
HOP-62 [5] = assay: Growth inhibition of human HOP62 cells assessed as cell growth at 10^-6 M after 48 hrs by SRB assay; conditions: HOP-62, 48 h, read-out: Activity
CCRF-CEM [6] = assay: Growth inhibition of human CCRF-CEM cells assessed as cell growth at 10^-7 M after 48 hrs by SRB assay; conditions: read-out: Activity; how it was run: as §1
[7] = Growth inhibition of human OVCAR5 cells assessed as cell growth at 10^-8 M after 48 hrs by SRB assay; conditions: OVCAR-5, 48 h, read-out: Activity
SW-620 = assay: Growth inhibition of human SW620 cells assessed as cell growth at 10^-5 M after 48 hrs by SRB assay; conditions: SW-620, 48 h, read-out: Activity
K562 = assay: Cytotoxicity against human K562 cells after 48 hrs by SRB assay; conditions: K562, 48 h; how it was run: as §2
HOP-62 [8] = assay: Growth inhibition of human HOP62 cells assessed as cell growth at 10^-8 M after 48 hrs by SRB assay; conditions: HOP-62, 48 h, read-out: Activity
[9] = Growth inhibition of human OVCAR4 cells assessed as cell growth at 10^-8 M after 48 hrs by SRB assay; conditions: OVCAR-4, 48 h, read-out: Activity
786-0 [10] = assay: Cytotoxicity against human 786-0 cells after 48 hrs by SRB assay; conditions: 786-0, 48 h; how it was run: as §2
[11] = Growth inhibition of human SF295 cells assessed as cell growth at 10^-5 M after 48 hrs by SRB assay; conditions: SF-295, 48 h, read-out: Activity
CCRF-CEM [12] = assay: Growth inhibition of human CCRF-CEM cells assessed as cell growth at 10^-6 M after 48 hrs by SRB assay; conditions: read-out: Activity; how it was run: as §1
SK-MEL-28 = assay: Growth inhibition of human SK-MEL-28 cells assessed as cell growth at 10^-4 M after 48 hrs by SRB assay; conditions: SK-MEL-28, 48 h, read-out: Activity
A498 = assay: Growth inhibition of human A498 cells assessed as cell growth at 10^-4 M after 48 hrs by SRB assay; conditions: A498, 48 h, read-out: Activity; how it was run: as §1
[13] = Growth inhibition of human SF539 cells assessed as cell growth at 10^-5 M after 48 hrs by SRB assay; conditions: SF-539, 48 h, read-out: Activity
[14] = Growth inhibition of human UACC257 cells assessed as cell growth at 10^-5 M after 48 hrs by SRB assay; conditions: UACC-257, 48 h, read-out: Activity
SF-539 = assay: Cytotoxicity against human SF539 cells after 48 hrs by SRB assay; conditions: SF-539, 48 h; how it was run: as §2
M14 = assay: Growth inhibition of human M14 cells assessed as cell growth at 10^-4 M after 48 hrs by SRB assay; conditions: M14, 48 h, read-out: Activity
Malme-3M [15] = assay: Cytotoxicity against human MALME-3M cells after 48 hrs by SRB assay; how it was run: as §2
MDA-MB-468 = assay: Growth inhibition of human MDA-MB-468 cells assessed as cell growth at 10^-7 M after 48 hrs by SRB assay; conditions: MDA-MB-468, 48 h, read-out: Activity
[16] = read-out: LC50 (the source's name)
[17] = read-out: pLC50 (the source's name) (converted)

## Cc1ccc(-c2nc3ccc(Cl)cc3c(=O)n2/N=C/c2ccccc2)cc1
KM12
  growth at 0.01 µM: 95%
786-0 [1]
  growth at 0.01 µM: 90%
786-0 [2]
  growth at 100 µM: 17%
HCT-116; read-out: GI50
  GI50: 5.51 µM
HCT-116; [16]
  CC50: > 100 µM
HCT-116; read-out: TGI
  TGI: > 100 µM
HCT-116; read-out: pGI50 (converted)
  GI50: 5.5 µM
HCT-116; [17]
  CC50: > 100 µM
HCT-116; read-out: pTGI
  TGI: > 100 µM
COLO 205
  growth at 100 µM: 38%
MDA-MB-231
  growth at 1 µM: 78%
IGROV-1
  growth at 0.01 µM: 94%
HT-29
  growth at 1 µM: 94%
Malme-3M [3]
  growth at 0.1 µM: 76%
[4]
  growth at 100 µM: 61%
SF-268
  growth at 0.1 µM: 88%
DU-145
  growth at 1 µM: 96%
HOP-62 [5]
  growth at 1 µM: 86%
CCRF-CEM [6]
  growth at 0.1 µM: 97%
[7]
  growth at 0.01 µM: 96%
SW-620
  growth at 10 µM: 67%
K562; read-out: GI50
  GI50: > 100 µM
K562; read-out: LC50
  LC50: > 100 µM
K562; read-out: TGI
  TGI: > 100 µM
K562; read-out: pGI50 (converted)
  GI50: > 100 µM
K562; read-out: pLC50 (converted)
  LC50: > 100 µM
K562; read-out: pTGI
  TGI: > 100 µM
HOP-62 [8]
  growth at 0.01 µM: 97%
[9]
  growth at 0.01 µM: 95%
786-0 [10]; read-out: GI50
  GI50: 3.62 µM
786-0 [10]; [16]
  CC50: > 100 µM
786-0 [10]; read-out: TGI
  TGI: > 100 µM
786-0 [10]; read-out: pGI50 (converted)
  GI50: 3.63 µM
786-0 [10]; [17]
  CC50: > 100 µM
786-0 [10]; read-out: pTGI
  TGI: > 100 µM
[11]
  growth at 10 µM: 36%
CCRF-CEM [12]
  growth at 1 µM: 88%
SK-MEL-28
  growth at 100 µM: 27%
A498
  growth at 100 µM: 17%
[13]
  growth at 10 µM: 73%
[14]
  growth at 10 µM: 73%
SF-539; read-out: GI50
  GI50: > 100 µM
SF-539; [16]
  CC50: > 100 µM
SF-539; read-out: TGI
  TGI: > 100 µM
SF-539; read-out: pGI50 (converted)
  GI50: > 100 µM
SF-539; [17]
  CC50: > 100 µM
SF-539; read-out: pTGI
  TGI: > 100 µM
M14
  growth at 100 µM: 47%
Malme-3M [15]; read-out: GI50
  GI50: 5.97 µM
Malme-3M [15]; [16]
  CC50: > 100 µM
Malme-3M [15]; read-out: TGI
  TGI: > 100 µM
Malme-3M [15]; read-out: pGI50 (converted)
  GI50: 6.03 µM
Malme-3M [15]; [17]
  CC50: > 100 µM
Malme-3M [15]; read-out: pTGI
  TGI: > 100 µM
MDA-MB-468
  growth at 0.1 µM: 93%
